# Key:
# hippocampal synaptosomes = assay: [3H]Glutamate release from hippocampal synaptosomes, effect of BDNF; parameters: species or system rat; details: control conditions; BDNF 30 ng/mL
# How it was run: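 Hippocampal slices from male Wistar rats (7-10 weeks) were exposed 3 h to vehicle (PBS), then synaptosomes were isolated via 45% Percoll in KHR. Synaptosomes (1-2 mg/mL protein) equilibrated 5 min at 37°C in oxygenated aCSF and were loaded with [3H]glutamate, then given two K+ depolarizations. Release was expressed as % of total radioactivity per time point, and internal control curves from the same batch were subtracted. The BDNF effect was the integrated S2 peak area above basal tritium release.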
# hippocampal slices = assay: Effect of BDNF on LTP in hippocampal slices; parameters: species or system rat; details: control conditions (vehicle-exposed slices); BDNF 30 ng/mL
# How it was run: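 Acute hippocampal slices from male Wistar rats (7-10 weeks) recovered at least 60 min in gassed aCSF at 22°C-24°C, then exposed 3 h at room temperature to vehicle (PBS, pH 7.4). BDNF was tested in separate slices from the same rats. LTP magnitude was the normalized change in mean fEPSP slope 50-60 min post-induction versus the 10 min before induction.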
molecule,measurement,setting,value
"brain-derived neurotrophic factor (protein, UniProt P23560 19-247, looked up) Neurotrophic factor BDNF …: APMKEANIRGQGGLAYPGVRTHGTLESVNGPKAGSRGLTSLADTFEHVIEELLDEDQKVRPNEENNKDADLYTSRVMLSSQVPLEPPLLFLLEEYKNYLDAANMSMRVRRHSDPARRGELSVCDSISEWVTAADKKTAVDMSGGTVTVLEKVPVSKGQLKQYFYETKCNPMGYTKEGCRGIDKRHWNSQCRTTQSYVRALTMDSKKRIGWRFIRIDTSCVCTLTIKRGR",K+-evoked glutamate release,hippocampal synaptosomes,potentiated
same,LTP magnitude,hippocampal slices,potentiated

# Reference: publication PMC11489560 (Molecular Therapy, 2024)
